Reference: ChEMBL document CHEMBL5335799, “Design, Synthesis, and Evaluation of Inhibitors of Hedgehog Acyltransferase” (J Med Chem, 2024)
Values belong to the compound of their own block, whether it stands above or below them.

Legend:
[1] = Permeability of compound at pH 7.4 by PAMPA assay; assay type: ADME
How it was run: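 Passive diffusion across an artificial membrane of 2% phosphatidylcholine in dodecane. Test compound at 10 μM was incubated 16 h at 30 °C, with donor pH 5, 6.5 or 7.4.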

[2] = Apparent permeability across basolateral to apical side in human Caco-2 cells at 10 uM pH 7.4 measured after 2 hrs by LC-MS/MS analysis; assay type: ADME, cell-based; settings: caco-2, pH 7.4, 2 h
How it was run: (§1)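 Caco-2 cells grown in DMEM with 10% FBS, penicillin and streptomycin for 10 days, then plated; monolayer confluency checked by TEER. Compound at 10 μM (1% DMSO) in HBSS pH 7.4 added to apical or basal wells and incubated 2 h at 37 °C. Lucifer yellow used to confirm membrane integrity afterwards. Both chambers quantified by LC-MS/MS against a matrix-matched standard curve.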

[3] = Apparent permeability across apical to basolateral side in human Caco-2 cells at 10 uM pH 7.4 measured after 2 hrs by LC-MS/MS analysis; assay type: ADME, cell-based; settings: caco-2, pH 7.4, 2 h; how it was run: as §1
[4] = target: T1, Protein-cysteine N-palmitoyltransferase HHAT (Homo sapiens, UniProt Q5VTY9); test: Inhibition of human recombinant HHAT using SHH-FAM peptide as substrate at 50 uM for 30 mins by acylation coupled lipophilic induction of polarization (acyl-cLIP) assay relative to control
T1 sequence (Q5VTY9 whole entry): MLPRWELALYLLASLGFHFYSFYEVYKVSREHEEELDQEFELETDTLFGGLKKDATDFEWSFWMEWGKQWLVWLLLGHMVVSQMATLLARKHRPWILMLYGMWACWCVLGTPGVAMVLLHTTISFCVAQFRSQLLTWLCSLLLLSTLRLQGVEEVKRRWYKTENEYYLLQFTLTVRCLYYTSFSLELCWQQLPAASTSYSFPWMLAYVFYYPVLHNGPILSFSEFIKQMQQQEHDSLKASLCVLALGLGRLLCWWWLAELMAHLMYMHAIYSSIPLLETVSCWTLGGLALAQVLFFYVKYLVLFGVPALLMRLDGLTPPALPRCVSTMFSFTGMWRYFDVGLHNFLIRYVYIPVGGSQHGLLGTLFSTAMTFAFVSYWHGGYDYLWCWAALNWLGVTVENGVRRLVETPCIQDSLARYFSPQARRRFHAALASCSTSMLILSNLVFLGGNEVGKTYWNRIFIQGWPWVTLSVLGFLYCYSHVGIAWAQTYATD
How it was run: (§2)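 DDM-solubilized recombinant HHAT mixed with SHH N-terminal FAM peptide and inhibitor or DMSO in MES buffer pH 6.5 with DTT, TCEP and BSA. Reaction started with palmitoyl-CoA; fluorescence anisotropy followed over 30 min in quadruplicate wells. Initial rates from linear regression were normalized to DMSO and no-enzyme controls.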

[5] = target: T1, Protein-cysteine N-palmitoyltransferase HHAT; test: Inhibition of human recombinant HHAT using SHH-FAM peptide as substrate for 30 mins by acylation coupled lipophilic induction of polarization (acyl-cLIP) assay; how it was run: as §2
[6] = Cytotoxicity against human SHH+ HEK293a cells assessed as cell viability at 25 uM measured after 72 hrs by MTS assay relative to control; assay type: toxicity, cell-based, HEK293-A; settings: read-out: Activity
[7] = target: T1, Protein-cysteine N-palmitoyltransferase HHAT; test: Inhibition of human recombinant HHAT using SHH-FAM peptide as substrate at 25 uM for 30 mins by acylation coupled lipophilic induction of polarization (acyl-cLIP) assay relative to control; how it was run: as §2
[8] = Cytotoxicity against human SHH+ HEK293a cells assessed as cell viability measured after 72 hrs by MTS assay; assay type: toxicity, cell-based, HEK293-A
How it was run: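 HEK293a SHH+ cells seeded at 5000/well and cultured 24 h. They were then exposed 72 h to vehicle, puromycin (2 μg/mL) or compound (0.14–100 μM final) in DMEM with 10% FBS. MTS/PMS added for 3 h at 37 °C and absorbance read at 490 nm. Signal normalized to vehicle and puromycin; CC50 from a variable-slope sigmoidal fit.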

[9] = Cytotoxicity against human SHH+ HEK293a cells assessed as cell viability at 12.5 uM measured after 72 hrs by MTS assay relative to control; assay type: toxicity, cell-based, HEK293-A; settings: read-out: Activity
[10] = target: T1, Protein-cysteine N-palmitoyltransferase HHAT; test: Inhibition of HHAT in human HEK293a SHH+ cells incubated with compound for 24 hrs followed by transferred into SHH-Light2 cells cellular incubated for 48 hrs by Renilla/Firefly luciferase reporter assay; assay type: cell-based, HEK293-A
How it was run: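 HEK293a SHH+ cells (120,000/well) were given compound (0.041–30 μM final) or 0.2% DMSO for 24 h. Conditioned medium was cleared at 1000g and added to SHH-Light2 cells (NIH3T3-derived, Gli-Firefly plus constitutive Renilla) in triplicate wells for 48 h.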

Compound: C=CCNCC(=O)N1CCc2sccc2C1COc1ccc(Cl)cc1 (stereo not drawn)
permeability [2]: Permeable
permeability [3]: Permeable
permeability [1]: Permeable

Compound: CCC(C)CNCC(=O)N1CCc2sccc2C1c1cccc(C)n1 (racemic)
permeability [2]: Permeable
permeability [3]: Permeable
permeability [1]: Permeable

Compound: CCC(C)CNCC(=O)N1CCc2sccc2C1c1ccccc1O (stereo not drawn)
IC50 [5]: 4.79 µM

Compound: Cc1cccc(C2c3ccsc3CCN2C(=O)NCCCC(C)C)n1 (stereo not drawn)
viability at 72 h, 25 µM [6]: 22%
IC50 [5]: 42.3 µM
inhibition [7]: 31%
CC50 at 72 h [8]: 6.1 µM
inhibition [4]: 53%
viability at 72 h, 12.5 µM [9]: 32%

Compound: CCC(C)CNCC(=O)N1CCc2sccc2C1c1cccc(C)c1 (stereo not drawn)
permeability [1]: Impermeable

Compound: CCC(C)CNCC(=O)N1CCc2ccccc2C1c1ccccc1 (stereo not drawn)
permeability [1]: Permeable

Compound: Cc1cccc([C@@H]2c3ccsc3CCN2C(=O)CNCC(C)C)n1
EC50 [10]: > 30 µM

The remaining lines, values ahead:

permeability [1]: Permeable
Compound: CC(=O)N1CCc2sccc2C1c1ccccc1 (stereo not drawn)

inhibition [4]: 56%
Compound: CC(=O)N1CCc2sccc2[C@@H]1c1cccc(C)n1

permeability [1]: Permeable
Compound: CC(=O)N1CCc2ccccc2C1c1ccccc1 (stereo not drawn)

inhibition [4]: 16%
Compound: c1ccc(C2NCCc3sccc32)cc1 (stereo not drawn)

inhibition [7]: 3%
inhibition [4]: 6%
Compound: N[C@@H](Cc1ccccc1)C(=O)N1CCc2sccc2C1c1ccccc1 (stereo partly drawn)

inhibition [4]: 91%
Compound: COc1ccccc1C1c2ccsc2CCN1C(C)=O (stereo not drawn)
